The data set is described as follows: Toxicity liver stage against HepG2, at 10uM. It counts as cell-based. Also on record: test concentration 10 uM, cell line HepG2-A16-CD81EGFP. As to conditions: human, HepG2-A16-CD81EGFP cells; read-out: INHIBITION
The procedure, abridged:
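Uninfected HepG2-A16-CD81EGFP cells, 3 × 10^3 per well, 1536-well, plated on prespotted compound at 10 μM final, parasite-free screening media added to match infected plates; puromycin 10 μM positive, DMSO 0.5% negative; run in parallel with 48 h PbLuc assay at 37 °C, 5% CO2; viability by CellTiter-Glo luminescence, normalized to controls.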
With `COC(C(=O)NC1CC1)c1ccccc1` (configuration not stated), the cytotoxicity at 10 µM was -3.73%.

`CCOC(=O)c1cnn(-c2cc(Oc3ccccc3C)ncn2)c1N`: the cytotoxicity at 10 µM was 15.8%.

For `COCCOc1ccc(NC(=O)N(CCO)C2CC2)cn1`, the cytotoxicity at 10 µM is -2.77%.

With `Fc1ccc(OCc2nnc([C@H]3CCN(Cc4cccnc4)C3)o2)cc1`, the cytotoxicity at 10 µM was -5.72%.

`N#Cc1ccc(CN2C[C@@H]3OCC(=O)N(CC(N)=O)[C@@H]3C2)cc1`: the cytotoxicity at 10 µM was -1.51%.

Consider `COc1ccc(-c2nc(C#N)c(N(C)C)o2)cc1S(=O)(=O)N1CCCC1`, for which the cytotoxicity at 10 µM was -0.773%.

For the molecule `CCc1cc(=O)[nH]c(SCc2ccccn2)n1`, the cytotoxicity at 10 µM was -0.543%.

`C[C@@H]1C[C@H]2CN(C(=O)C3=CCCCC3)C[C@H]2O1`: the cytotoxicity at 10 µM is 7.18%.

Take `CC(C)N1[C@H](CN2CCCC2)C[C@@H]2CN(Cc3cnn(C)c3)CC[C@@H]21`: the cytotoxicity at 10 µM is -147%.

On to `CS(=O)(=O)N1CCOC2(CCCN(c3ncc(F)cn3)C2)C1` (configuration not stated), for which the cytotoxicity at 10 µM came to 5.98%.

`CN(C)CCNC(=O)c1cc(-c2cnc(N(C)C)nc2)cn1CC1CC1`: the cytotoxicity at 10 µM was -5.81%.

Regarding `O=C1CCCN1CC1CN(C(=O)CC2CCCC2)Cc2nccn2C1` (configuration not stated), the cytotoxicity at 10 µM stood at 1.47%.

As to `CNC(=O)c1cc2c(nc1NCC1CC1)CCN(S(=O)(=O)C1CC1)CC2`, the cytotoxicity at 10 µM was -13.3%.

`CSc1[nH]nc(NC(=O)c2cccnc2)c1C#N`: the cytotoxicity at 10 µM was -4.87%.

With `CCn1cc(S(=O)(=O)Nc2nc3c(s2)CCCC3)cn1`, the cytotoxicity at 10 µM is 6.33%.

As for `CCn1ccc(NC(=O)CN2C(=O)CC(C)(C)c3ccccc32)n1`, the cytotoxicity at 10 µM was -5.01%.

Regarding `Cc1ccc(Cn2ccc(NS(C)(=O)=O)n2)cc1`, the cytotoxicity at 10 µM is -12.2%.

On to `CC(=O)Nc1ccc(S(=O)(=O)N2CCOC(Cn3ccnc3)C2)cc1` (configuration not stated), for which the cytotoxicity at 10 µM was determined as 0.166%.

As for `COCC(=O)Nc1ccnc(OCCN(C)C)c1`, the cytotoxicity at 10 µM was -7.67%.

As for `N#CCCCS(=O)(=O)NC(=O)c1ccccc1F`, the cytotoxicity at 10 µM is 0.749%.

As for `CN(CC(C)(CO)CO)C(=O)Nc1cc(F)cc(Cl)c1`, the cytotoxicity at 10 µM is -0.19%.

Consider `CC(=O)N(C)C(c1cccnc1)c1ccc(F)c(F)c1` (configuration not stated), for which the cytotoxicity at 10 µM is -7.69%.

On to `CC(NC(=O)c1ccoc1)C(=O)N(C)Cc1cccc(C(F)(F)F)c1` (configuration not stated), for which the cytotoxicity at 10 µM is -13.6%.

In the case of `CCOc1nnc(CN2CCC(c3nc4ccccc4[nH]3)CC2)s1`, the cytotoxicity at 10 µM was -1.36%.

For the molecule `N#Cc1c(CN2CCCC2Cn2cncn2)cn2ccccc12` (configuration not stated), the cytotoxicity at 10 µM was -2.49%.

`CCn1cc(NC(=O)NCCN2CCCc3ccccc32)cn1`: the cytotoxicity at 10 µM came out at 2.96%.

On to `Cc1noc(C)c1C(=O)NCC1CCCCN1Cc1ccccc1` (configuration not stated), for which the cytotoxicity at 10 µM was -4.4%.

Turning to `CCCn1cc(C(=O)NCCCC(N)=O)c2ccccc21`, the cytotoxicity at 10 µM is 6.13%.

`COC(=O)C1CCN(C(=O)Cn2ccc(-c3ccc(F)cc3)n2)CC1`: the cytotoxicity at 10 µM is -5.31%.

Take `Cc1sc2ccccc2c1S(=O)(=O)NCCNC(=O)C(C)C`: the cytotoxicity at 10 µM was -0.238%.

As for `CCc1[nH]ncc1C(=O)N1CCN(c2nc(C)cc(OC)n2)CC1`, the cytotoxicity at 10 µM came out at 3.51%.

As for `CN1N=C(C(=O)N2CCN(c3ncccn3)CC2)CCC1=O`, the cytotoxicity at 10 µM is 3.62%.

As to `CC(NC(=O)CNC(=O)OC(C)(C)C)c1ccc(Cl)s1` (configuration not stated), the cytotoxicity at 10 µM came to 2.99%.

For `Cc1ccc(F)c(C(=O)NC2CCC(N3C(=O)CCC3=O)CC2)c1` (configuration not stated), the cytotoxicity at 10 µM is -6%.

For `Cc1nnc(NCC(c2ccco2)N2CCCC2)c(C#N)c1C` (configuration not stated), the cytotoxicity at 10 µM is -3.04%.

As for `CC(C)CC(NC(=O)c1cccc(F)c1F)C(=O)Nc1cc[nH]n1` (configuration not stated), the cytotoxicity at 10 µM was -7.82%.

Regarding `Cc1cc(NC(=O)NCCc2cscn2)nn1C`, the cytotoxicity at 10 µM came to 2.24%.

Consider `CC(C)(C)S(=O)(=O)CCNC(=O)c1ccc2ccccc2c1`, for which the cytotoxicity at 10 µM was 0.995%.

Take `CCC(CNC(=O)NCc1cc[nH]n1)N1CCCC1` (configuration not stated): the cytotoxicity at 10 µM is -3.65%.

Turning to `CCC(C)C(=O)NCc1cc(Br)c(OC)c(OC)c1` (configuration not stated), the cytotoxicity at 10 µM was 2.42%.

As for `CC(C)(C(=O)NCC(=O)N1CCCC1)c1ccccc1F`, the cytotoxicity at 10 µM came to 2.66%.

Regarding `CN(C)C(=O)CN1CCN(c2ccnc3c(F)ccc(F)c23)CC1`, the cytotoxicity at 10 µM was 4.44%.

As to `C[C@@H]1CN(c2ccc3c(Cl)ccnc3c2F)CC(C(N)=O)O1` (some centres not stated), the cytotoxicity at 10 µM was 4.11%.

On to `CN(C)c1ncc(CNS(=O)(=O)c2cc(F)ccc2Cl)n1C`, for which the cytotoxicity at 10 µM worked out at 6.69%.

As for `Cc1cc(C)n(C2CN(CCc3ccncc3)C2)n1`, the cytotoxicity at 10 µM was -1.12%.

`Cc1ccc(N2CCCC(N3CCN(CC(F)F)CC3)C2=O)cc1` (configuration not stated): the cytotoxicity at 10 µM worked out at 1.66%.

For the molecule `Cc1cc(C(=O)N(CC(C)C)CC(O)c2ccc(F)cc2)[nH]n1` (configuration not stated), the cytotoxicity at 10 µM was -10.2%.

`COc1ccc(C)c(NC(=O)NCc2cccc(N(C)C)n2)c1`: the cytotoxicity at 10 µM came out at 6.13%.

Turning to `CC(C)CCC(C)NC(=O)c1ccc(OCC(N)=O)cc1` (configuration not stated), the cytotoxicity at 10 µM was -3.59%.

Turning to `Cc1cc(CNC(=O)C2CCCCN2C(=O)OC(C)(C)C)no1` (configuration not stated), the cytotoxicity at 10 µM was 4.91%.

In the case of `CN(Cc1ccc(Cl)c(Cl)c1)C(=O)CNC(N)=O`, the cytotoxicity at 10 µM was -8.87%.

`CNC(=O)CCNC(=O)c1cccc(Cn2nc(C)cc2C)c1`: the cytotoxicity at 10 µM is -16.6%.

Regarding `O=C(CSC(F)(F)F)N1CCC2(CCCN(C3CCOCC3)C2=O)C1` (configuration not stated), the cytotoxicity at 10 µM is -128%.

Regarding `CCOc1ncccc1Cn1cc(-c2cncnc2)nn1`, the cytotoxicity at 10 µM is 2.38%.

Turning to `CCN1CCN(S(=O)(=O)N2CCCC2)[C@H]2CS(=O)(=O)C[C@H]21`, the cytotoxicity at 10 µM is -4.14%.

For the molecule `CCc1cnc(C)nc1N1CCN(Cc2ccc(-c3cc[nH]n3)o2)CC1`, the cytotoxicity at 10 µM is -0.898%.

For the molecule `CCN1CCc2[nH]cnc2C12CCN(c1ncc(C(=O)O)cc1Cl)CC2`, the cytotoxicity at 10 µM came out at 1.46%.

As for `CS(=O)(=O)N1CCC2(CCCN(CCCc3ccccc3)C2=O)C1` (configuration not stated), the cytotoxicity at 10 µM worked out at 2.46%.

Turning to `COCC(NC(=O)c1cnc(-c2ccncc2)nc1)c1ccnn1C` (configuration not stated), the cytotoxicity at 10 µM was -13.1%.

In the case of `COc1cc(N2C[C@@H](C)[C@](O)(C3CC3)C2)nc(N)n1`, the cytotoxicity at 10 µM amounted to 0.929%.

In the case of `CC(C)NC1CCCc2nc(-c3ccccc3)ncc21` (configuration not stated), the cytotoxicity at 10 µM stood at 16.1%.

Consider `Cc1nc(-c2cccc(C(=O)O)c2)c[nH]1`, for which the cytotoxicity at 10 µM was -3.24%.

Regarding `O=C(C1CCOC1)N1CCC(Cn2cc(-c3ccsc3)nn2)CC1` (configuration not stated), the cytotoxicity at 10 µM was -0.039%.

As for `CCC(CO)N(Cc1cccs1)C(=O)CSC` (configuration not stated), the cytotoxicity at 10 µM turned out to be 4.78%.

As for `COc1ccc(-n2ccnc2-c2cnc(N(C)C)nc2)cc1OC`, the cytotoxicity at 10 µM was -2.4%.

Turning to `CN(C)CCN1CC(C(=O)N2CCC(c3nccn3C)CC2)CC1=O` (configuration not stated), the cytotoxicity at 10 µM was -7.2%.

On to `O=C(NCCCc1ccc(F)cc1)c1ccc(N2CCOCC2)cc1`, for which the cytotoxicity at 10 µM was -4.45%.

Turning to `COc1ncccc1NC(=O)N(Cc1ccc(C(N)=O)cc1)C1CC1`, the cytotoxicity at 10 µM was found to be 6.66%.

Turning to `c1cnnc(NCC2CN(CC3CCOCC3)CCO2)c1` (configuration not stated), the cytotoxicity at 10 µM worked out at 9.34%.

Consider `CCc1nnc2n1CCN(CCC(=O)Nc1sccc1C#N)C2`, for which the cytotoxicity at 10 µM was -23%.

Take `N#Cc1ccc(F)c(CN2CCCCC2Cn2cccn2)c1` (configuration not stated): the cytotoxicity at 10 µM is -0.674%.

On to `O=C(CCc1ccco1)N1CCC(Nc2cccnn2)CC1`, for which the cytotoxicity at 10 µM was -20.3%.

As to `COc1ccccc1C(=O)N1CCOCC1c1c(C)n[nH]c1C` (configuration not stated), the cytotoxicity at 10 µM was -8.72%.

Turning to `Cc1ncc(CN2CCCN(Cc3noc(C4CC4)n3)CC2)s1`, the cytotoxicity at 10 µM was -8.57%.

Turning to `CC(=O)N(Cc1ncc(C)o1)C1CCN(CCc2cnn(C)c2)C1` (configuration not stated), the cytotoxicity at 10 µM was found to be 0.742%.

As to `Cc1nnc(NC(=O)CN2CCCC2c2noc(C(C)C)n2)s1` (configuration not stated), the cytotoxicity at 10 µM was -9.05%.

Regarding `CCN1CCC(NC(=O)CN2CCCCC2Cn2cncn2)CC1` (configuration not stated), the cytotoxicity at 10 µM worked out at 3.27%.

Turning to `OC(CN1CCC(CNCc2ccccn2)CC1)c1ccccc1` (configuration not stated), the cytotoxicity at 10 µM is -2.15%.

On to `COc1ccccc1C(=O)N1CCN(C(=O)Cc2ccccn2)CC1`, for which the cytotoxicity at 10 µM is -7.57%.

For the molecule `CS(=O)(=O)N1CCC(NC(=O)COc2cccc(Cl)c2)CC1`, the cytotoxicity at 10 µM was -5.59%.

On to `Cc1cc(CN2CCN(C(=O)c3sccc3C3CC3)CC2)no1`, for which the cytotoxicity at 10 µM was -10%.

For the molecule `CS(=O)(=O)N1CCN(CC(O)COc2ccc(Cl)cc2)CC1` (configuration not stated), the cytotoxicity at 10 µM is -38.6%.

Consider `CN(Cc1ccccc1)C(=O)CS(=O)(=O)Cc1ccc(Cl)c(Cl)c1`, for which the cytotoxicity at 10 µM is 0.239%.

As to `CCn1cnnc1CNC(=O)c1cc(Cl)ccc1O`, the cytotoxicity at 10 µM amounted to 2.17%.

On to `Cc1ccc(NC(=O)N2CCC(NC(=O)c3ccc(C)o3)CC2)cc1`, for which the cytotoxicity at 10 µM was found to be 0.385%.

As for `O=C(C1CCC1)N1CCC2(CCNCC2)C1`, the cytotoxicity at 10 µM is -3.39%.

For `c1cnc(N2CCCC3(CN(CC4CCOCC4)CCO3)C2)cn1` (configuration not stated), the cytotoxicity at 10 µM worked out at 0.37%.

For the molecule `CN1CC(=O)N(c2ccccc2)CC12CCN(Cc1nccs1)C2` (configuration not stated), the cytotoxicity at 10 µM came to 3.33%.

Consider `CN(C)CCN1CCN(Cc2nccs2)Cc2cccnc21`, for which the cytotoxicity at 10 µM was -1.08%.

Turning to `c1cncc(CN2CCC3(CC2)CC(c2cccnc2)CO3)c1` (configuration not stated), the cytotoxicity at 10 µM is 0.851%.

`c1cncc(CN2CCO[C@H]3[C@H](OCCN4CCCC4)CC[C@@H]32)c1`: the cytotoxicity at 10 µM was 3.36%.

For the molecule `CC(C)CCN1CCc2cc(C(=O)N(C)C)c(NCC3CC3)nc2CC1`, the cytotoxicity at 10 µM was found to be 4.71%.

As to `CC(C)(C)c1n[nH]cc1CNCC1CCN(CC(F)(F)F)C1` (configuration not stated), the cytotoxicity at 10 µM is 3.5%.

Turning to `Cc1cccc(CN2CCOCC3(CCN(C4CCOCC4)C3)C2)c1` (configuration not stated), the cytotoxicity at 10 µM was -0.819%.

`Cn1cc(N2CC3(CCN(Cc4cccs4)CC3)OCC2=O)cn1`: the cytotoxicity at 10 µM was -8.13%.

On to `CN(C)C(=O)[C@H]1C[C@H]2CN(C(=O)NCC3CCCCC3)C[C@@H]1O2`, for which the cytotoxicity at 10 µM is -0.572%.

Take `COC1C[C@@H]2CN(C(=O)c3cc4ccc(F)cc4[nH]3)C[C@@H]2C1` (some centres not stated): the cytotoxicity at 10 µM is 2.93%.
